Drawing on ChEMBL document CHEMBL3870321, “Substituted 4-morpholine N-arylsulfonamides as γ-secretase inhibitors” (Eur J Med Chem, 2016), this text covers IC50, AUC(0-t) and inhibition in vivo for 17 compounds.

The target in series [1] is T1, Cytochrome P450 3A4 (Homo sapiens, UniProt P08684). Briefly: Inhibition of CYP3A4 (unknown origin) preincubated with enzyme. It is filed as ADME. The method, boiled down:
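Recombinant CYP3A4 was pre-incubated with compound, and data were collected 30 min after the compound was combined with enzyme. Read-out was fluorescent product formed from a […] substrate. Values are means of two experiments.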

The target in series [2] is T1, Cytochrome P450 3A4. Kind of series: Inhibition of CYP3A4 (unknown origin). The format is ADME. The method, boiled down:
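Recombinant CYP3A4 was co-incubated with compound, and fluorescent product formed from a […] coumarin or fluorescein substrate was read out. Values are means of two experiments.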

Series [3] in a line: Inhibition of gamma-secretase in HEK293 cells expressing APP London mutant assessed as reduction in amyloid beta 40 level after 5 hrs by immunoassay. Particulars: Homo sapiens, HEK293, 5 h.
In series [4] the target is T1, Cytochrome P450 3A4. Kind of series: Inhibition of recombinant human CYP3A4 expressed in baculovirus infected insect cells using fluorescent substrate. It is filed as ADME.
A short description of series [5]: Inhibition of gamma-secretase in HEK293 cells expressing human APP Swedish/London mutant assessed as reduction in amyloid beta 40 level after 5 hrs by sandwich immunoassay. It is filed as cell-based. Particulars: HEK293, 5 h. The method, boiled down:
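HEK293 cells stably transfected with human APP cDNA carrying Swedish and London mutations were exposed to inhibitor for 5 h. Aβ40 in conditioned medium was measured by MSD sandwich immunoassay (TAG-G2-10/biotin-4G8). IC50 came from a four-parameter variable-slope nonlinear fit, with duplicate or triplicate measurements per experiment.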

In series [6] the target is T1, Cytochrome P450 3A4. Kind of series: Inhibition of recombinant human CYP3A4 expressed in baculovirus infected insect cells preincubated for 30 mins using fluorescent substrate. The format is ADME.
Series [7] can be described thus: AUC (0 to 6 hrs) in Sprague-Dawley rat at 30 mg/kg, po by LC-MS/MS analysis. Particulars: in vivo. More on the design: dose 30 mg/kg, time < 6 hr, route oral. It is filed as ADME, organism-based. In outline:
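Two fasted male Sprague-Dawley rats per compound, femoral-artery cannulated, were dosed orally in 0.5% methylcellulose. Serial heparinized blood was taken at 0.5, 1, 2, 3, 4 and 6 h, and plasma was stored at -20 °C. Compound levels were measured by LC-MS/MS using compound-specific SRM transitions from [MH]+, and AUC was taken over 0–6 h.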

The subject of the next series is Mus musculus. Kind of series: In vivo inhibition of gamma-secretase in CRND8 transgenic mouse model of Alzheimers disease expressing APP Swedish/Indiana familial mutant assessed as reduction in amyloid beta 40 level in plasma at 30 mg/kg administered as single dose via oral gavage after 3 hrs by sandwich immunoassay. It is filed as functional. The method, boiled down: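 Transgenic CRND8 mice (5–7 weeks, male and female, counterbalanced, singly housed) received a single oral gavage dose in 20% hydroxypropyl-β-cyclodextrin. Mice were killed by CO2 at 3 h, and EDTA plasma was collected from the posterior vena cava. Plasma Aβ40 was quantified by MSD sandwich immunoassay (biotin-4G8/S-tag G2-10) and compared with a vehicle-only group.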

Where only a bound is given, the exact number is not on record here.

T1 sequence (P08684 whole entry): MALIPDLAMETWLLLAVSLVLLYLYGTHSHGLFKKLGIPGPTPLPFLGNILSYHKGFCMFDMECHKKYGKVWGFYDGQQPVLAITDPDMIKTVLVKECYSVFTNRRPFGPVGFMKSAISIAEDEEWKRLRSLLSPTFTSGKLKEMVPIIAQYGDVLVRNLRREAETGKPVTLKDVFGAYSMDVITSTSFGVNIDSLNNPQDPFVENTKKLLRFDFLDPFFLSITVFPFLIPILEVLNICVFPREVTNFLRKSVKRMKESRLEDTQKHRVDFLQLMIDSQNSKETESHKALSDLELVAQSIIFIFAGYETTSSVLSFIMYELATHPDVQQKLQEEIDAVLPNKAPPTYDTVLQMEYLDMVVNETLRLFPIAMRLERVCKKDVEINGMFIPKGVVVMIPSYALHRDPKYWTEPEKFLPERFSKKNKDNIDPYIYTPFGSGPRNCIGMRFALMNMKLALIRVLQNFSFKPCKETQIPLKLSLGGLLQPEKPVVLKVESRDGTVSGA

As to `O=S(=O)(c1ccc(Cl)cc1)N1[C@H](c2cccc(F)c2)CCC[C@@H]1C1(O)CC1`, the IC50 at Cytochrome P450 3A4 [1] is less than 0.5 µM; on Cytochrome P450 3A4 [2], less than 0.9 µM; in series [3], 0.316 µM.

With `O=S(=O)(c1ccc(Cl)cc1)N1[C@@H](CO)CCC[C@H]1c1cccc(F)c1`, the figures for the IC50 (at Cytochrome P450 3A4 [1]; on Cytochrome P450 3A4 [2]; in series [3]) were 30 µM, 13.9 µM and 0.671 µM, respectively.

In the case of `O=C(CC1([C@H]2CO[C@H]3CCC[C@H]3N2S(=O)(=O)c2ccc(Cl)cc2)CC1)N1CCC(N2CCCCC2)CC1`, the IC50 on Cytochrome P450 3A4 [4] worked out at 21 µM; in series [5] it was 0.0017 µM; on Cytochrome P450 3A4 [6] it was 8 µM.

As for `O=C(CC1([C@H]2COC[C@@H](C3CC3)N2S(=O)(=O)c2ccc(Cl)cc2)CC1)N1C2CCC1CC(N1CCCCC1)C2` (stereo not given in full), the IC50 is more than 30 µM at Cytochrome P450 3A4 [4], 0.012 µM in series [5] and 2 µM at Cytochrome P450 3A4 [6]. In series [7], the area under the curve AUC(0-t) at 6 h came to 1290 ng·h/mL.

For the compound `O=C(CC1([C@H]2COC[C@@H](C3CC3)N2S(=O)(=O)c2ccc(F)cc2)CC1)N1CCN(CCO)CC1`, the IC50 at Cytochrome P450 3A4 [4] is more than 30 µM; in series [5] it was 0.032 µM; on Cytochrome P450 3A4 [6] it was 6.9 µM. In series [7], this compound displayed an area under the curve AUC(0-t) at 6 h of 1970 ng·h/mL.

With `O=C(C(O)C1([C@H]2COC[C@@H](C3CC3)N2S(=O)(=O)c2ccc(Cl)cc2)CC1)N1C2CCC1CC(N1CCCCC1)C2` (stereo not given in full), the 50% inhibitory concentration (IC50) on Cytochrome P450 3A4 [4] is more than 30 µM; in series [5], 0.024 µM; on Cytochrome P450 3A4 [6], more than 30 µM. The compound also displayed an AUC(0-t) at 6 h in series [7] of 267 ng·h/mL.

Take `O=C(CC1([C@H]2COC[C@@H](C3CC3)N2S(=O)(=O)c2ccc(Cl)cc2)CC1)N1CC2CCC(C1)N2CCO`: the IC50 is more than 30 µM on Cytochrome P450 3A4 [4], 0.006 µM in series [5] and less than 0.4 µM on Cytochrome P450 3A4 [6]. For the same compound, the AUC(0-t) at 6 h in series [7] turned out to be 2730 ng·h/mL.

For `O=C(CC1([C@H]2COC[C@@H](C3CC3)N2S(=O)(=O)c2ccc(F)cc2)CC1)N1CCC(N2CCCCC2)CC1`, the IC50 was more than 30 µM on Cytochrome P450 3A4 [4], 0.03 µM in series [5] and 1.5 µM at Cytochrome P450 3A4 [6]. The same compound had an AUC(0-t) at 6 h in series [7] of 575 ng·h/mL.

`O=C(CC1([C@H]2CO[C@H]3CCC[C@H]3N2S(=O)(=O)c2ccc(Cl)cc2)CC1)N1CCC(CO)CC1`: the IC50 on Cytochrome P450 3A4 [4] was 30 µM; in series [5] it was 0.0018 µM; on Cytochrome P450 3A4 [6], 30 µM. The AUC(0-t) at 6 h in series [7] stood at 36 ng·h/mL.

For the compound `O=C(C(O)C1([C@H]2COC[C@@H](C3CC3)N2S(=O)(=O)c2ccc(Cl)cc2)CC1)N1CC2CCC(C1)N2` (stereo not given in full), the IC50 on Cytochrome P450 3A4 [4] was more than 30 µM; in series [5], 0.01 µM; at Cytochrome P450 3A4 [6], 9 µM. For the same compound, the AUC(0-t) at 6 h in series [7] is 254 ng·h/mL.

As to `O=C(CC1([C@H]2COC[C@@H](C3CC3)N2S(=O)(=O)c2ccc(Cl)cc2)CC1)N1CC2CCC(C1)N2`, the AUC(0-t) at 6 h in series [7] came to 1160 ng·h/mL. Also, the IC50 in series [5] was 0.0035 µM.

Turning to `CC(=O)N1C2CCC1CN(C(=O)CC1([C@H]3COC[C@@H](C4CC4)N3S(=O)(=O)c3ccc(Cl)cc3)CC1)C2`, the IC50 on Cytochrome P450 3A4 [4] worked out at 30 µM; in series [5], 0.018 µM; on Cytochrome P450 3A4 [6], 4.3 µM.

Consider `C[C@H]1CN(C(C)(C)CO)CCN1C(=O)CC1([C@H]2COC[C@@H](C3CC3)N2S(=O)(=O)c2ccc(F)cc2)CC1`, for which the results for the IC50 (at Cytochrome P450 3A4 [4]; in series [5]; at Cytochrome P450 3A4 [6]) were more than 30 µM, 0.014 µM and 2.2 µM, respectively.

For `CC(=O)N1CCN(C(=O)CC2([C@H]3COC[C@@H](C4CC4)N3S(=O)(=O)c3ccc(F)cc3)CC2)CC1`, the IC50 on Cytochrome P450 3A4 [4] came to 30 µM; in series [5], 0.067 µM; on Cytochrome P450 3A4 [6] it was 17 µM. The same compound returned an AUC(0-t) at 6 h in series [7] of 3160 ng·h/mL.

With `CC(C)(CO)N1CCN(C(=O)CC2([C@H]3COC[C@@H](C4CC4)N3S(=O)(=O)c3ccc(Cl)cc3)CC2)CC1`, the IC50 at Cytochrome P450 3A4 [4] was more than 30 µM; in series [5], 0.0059 µM; on Cytochrome P450 3A4 [6], 1.9 µM. In series [7], this compound returned an AUC(0-t) at 6 h of 464 ng·h/mL. In addition, the inhibition in vivo at 30 mg/kg in the series with Mus musculus stood at 89%.

With `O=C(CC1([C@H]2CO[C@H]3CCC[C@H]3N2S(=O)(=O)c2ccc(Cl)cc2)CC1)N1CC[C@@H](CO)C1`, the IC50 was 30 µM on Cytochrome P450 3A4 [4], 0.018 µM in series [5] and 30 µM on Cytochrome P450 3A4 [6].

On to `O=C(CC1([C@H]2CO[C@H]3CCC[C@H]3N2S(=O)(=O)c2ccc(Cl)cc2)CC1)N1CC[C@@H](O)C1`, for which the IC50 on Cytochrome P450 3A4 [4] was more than 30 µM; in series [5] it was 0.016 µM; on Cytochrome P450 3A4 [6], more than 30 µM.

The IC50 is the concentration that gives 50% inhibition. As a reminder, the AUC(0-t) is the area under the concentration-time curve up to a stated or last time point. Low readings indicate less exposure, high ones more exposure. As a reminder, the inhibition in vivo is the relative decrease from the control value, in per cent.
